Calls of active or inactive are those of the source. The calls are words filed in the database; no cut-off is given here.
Assays:
[1] = system: NCI-H460; assay: Induction of cell cycle arrest in human NCI-H460 cells assessed as accumulation of cells at >4N phase at 3 micromol/L incubated for 24 hrs by propidium iodide staining based flow cytometry analysis (reference value: 1.2 %); format: functional; settings: dose 3 µmol/L, at 3 µM
Procedure, shortened: (§1)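 Cells seeded in six-well plates at densities that keep them in log growth (HDF 120,000, 60,000 or 30,000; H460 100,000, 50,000 or 25,000 per well for 24, 48 or 72 h). Treated with 1 or 3 μmol/L. Floating and adherent cells collected, ethanol-fixed, permeabilized with Triton X-100 and stained with propidium iodide. DNA content read by flow cytometry as % singlet cells.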

[2] = system: NHDF; assay: Induction of cell cycle arrest in human HDF cells assessed as accumulation of cells at Sub-2N phase at 3 micromol/L incubated for 24 hrs by propidium iodide staining based flow cytometry analysis (reference value: 0.2 %); format: toxicity; settings: 3 µM, dose 3 µmol/L; procedure, shortened: as §1
[3] = Cytotoxicity against human HDF cells assessed as outgrowth of cells at 3.3 micromol/L incubated for 72 hrs by methylene blue staining based analysis relative to control; format: toxicity, cell-based; settings: HDF cells (NHDF, human dermal fibroblasts), dose 3.3 µmol/L, read-out: Activity
Procedure, shortened: (§2)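 HDF seeded at 1,300 and H460 at 600 per well in 96-well plates. After 24 h, exposed to vehicle (0.3% DMSO) or compound at 0.37–30 μmol/L for 72 h. Wells were then washed with PBS and refed with drug-free medium containing gentamicin. Regrowth was followed by methylene blue staining at set time points over 13 days in total.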

[4] = Selectivity ratio of IC50 for cytotoxicity against human HDF cells to IC50 for antiproliferative activity against human RKO cells; format: toxicity, cell-based; settings: HDF cells versus RKO cells, read-out: Ratio IC50
[5] = system: NCI-H460; assay: Induction of cell cycle arrest in human NCI-H460 cells assessed as accumulation of cells at >4N phase at 1 micromol/L incubated for 24 hrs by propidium iodide staining based flow cytometry analysis (reference value: 1.2 %); format: functional; settings: dose 1 µmol/L, at 1 µM; procedure, shortened: as §1
[6] = system: NHDF; assay: Induction of cell cycle arrest in human HDF cells assessed as accumulation of cells at G2-M phase at 3 micromol/L incubated for 24 hrs by propidium iodide staining based flow cytometry analysis (reference value: 22.6 %); format: toxicity; settings: 3 µM, dose 3 µmol/L; procedure, shortened: as §1
[7] = system: NHDF; assay: Induction of cell cycle arrest in human HDF cells assessed as accumulation of cells at G1 phase at 1 micromol/L incubated for 24 hrs by propidium iodide staining based flow cytometry analysis (reference value: 57.0 %); format: toxicity; settings: 1 µM, dose 1 µmol/L; procedure, shortened: as §1
[8] = system: NCI-H460; assay: Induction of cell cycle arrest in human NCI-H460 cells assessed as accumulation of cells at G1 phase at 3 micromol/L incubated for 72 hrs by propidium iodide staining based flow cytometry analysis (reference value: 58.2 %); format: functional; settings: dose 3 µmol/L, at 3 µM
[9] = system: NCI-H460; assay: Induction of cell cycle arrest in human NCI-H460 cells assessed as accumulation of cells at S phase at 1 micromol/L incubated for 72 hrs by propidium iodide staining based flow cytometry analysis (reference value: 17.8 %); format: functional; settings: dose 1 µmol/L, at 1 µM
[10] = system: BT-474; assay: Antiproliferative activity against human BT-474 cells assessed as inhibition of cell growth; format: functional, cell-based
[11] = system: NCI-H460; assay: Induction of cell cycle arrest in human NCI-H460 cells assessed as accumulation of cells at >4N phase at 3 micromol/L incubated for 72 hrs by propidium iodide staining based flow cytometry analysis (reference value: 0.9 %); format: functional; settings: dose 3 µmol/L, at 3 µM; procedure, shortened: as §1
[12] = system: NCI-H460; assay: Induction of cell cycle arrest in human NCI-H460 cells assessed as accumulation of cells at G2-M phase at 1 micromol/L incubated for 48 hrs by propidium iodide staining based flow cytometry analysis (reference value: 22.5 %); format: functional; settings: dose 1 µmol/L, at 1 µM
[13] = system: NCI-H460; assay: Induction of cell cycle arrest in human NCI-H460 cells assessed as accumulation of cells at G1 phase at 1 micromol/L incubated for 48 hrs by propidium iodide staining based flow cytometry analysis (reference value: 50.9 %); format: functional; settings: dose 1 µmol/L, at 1 µM; procedure, shortened: as §1
[14] = system: NCI-H460; assay: Induction of apoptosis in human NCI-H460 cells assessed as increase in caspase-3 activity at 5 micromol/L measured after 46 hrs using AcDEVD-[…] fluorogenic peptide as substrate by plate reader analysis; format: functional, cell-based; settings: dose 5.0 µmol/L
Procedure, shortened: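 H460 cells seeded at 320,000 per well in six-well plates and given 5 μmol/L for 7 to 72 h. Lysates made in Tris/phosphate buffer, pH 7.5, with Triton X-100. Cleavage of Ac-DEVD-[…] measured by fluorescence, excitation 380 nm, emission 420–460 nm.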

[15] = system: NHDF; assay: Cytotoxicity against human HDF cells assessed as outgrowth of cells at 0.37 to 3.3 micromol/L incubated for 72 hrs by methylene blue staining based analysis; format: toxicity, cell-based; settings: dose 0.37-3.3 µmol/L; procedure, shortened: as §2
[16] = system: NHDF; assay: Induction of cell cycle arrest in human HDF cells assessed as accumulation of cells at Sub-2N phase at 3 micromol/L incubated for 72 hrs by propidium iodide staining based flow cytometry analysis (reference value: 0.7 %); format: toxicity; settings: 3 µM, dose 3 µmol/L; procedure, shortened: as §1
[17] = system: NCI-H460; assay: Induction of cell cycle arrest in human NCI-H460 cells assessed as accumulation of cells at G1 phase at 1 micromol/L incubated for 72 hrs by propidium iodide staining based flow cytometry analysis (reference value: 58.2 %); format: functional; settings: dose 1 µmol/L, at 1 µM; procedure, shortened: as §1
[18] = system: NHDF; assay: Induction of cell cycle arrest in human HDF cells assessed as accumulation of cells at >4N phase at 1 micromol/L incubated for 24 hrs by propidium iodide staining based flow cytometry analysis (reference value: 2.4 %); format: toxicity; settings: 1 µM, dose 1 µmol/L; procedure, shortened: as §1
[19] = system: MES-SA; assay: Antiproliferative activity against DX5 resistant human MES-SA cells assessed as inhibition of cell growth; format: functional, cell-based
Procedure, shortened: (§3)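 Cells grown 3 days in 96-well plates, seeded so vehicle controls stay in log growth (MES-SA/DX5 7,000, MES-SA 6,000, HDF 5,000 per well). Exposed to 3-fold dilutions, 30–0.00152 μmol/L, in medium with 5% FBS, 50 μg/mL gentamicin and 0.3% (v/v) DMSO. HDF medium was low-glucose DMEM; MES-SA lines used McCoy's 5A.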

[20] = system: NCI-H460; assay: Induction of cell cycle arrest in human NCI-H460 cells assessed as accumulation of cells at S phase at 1 micromol/L incubated for 24 hrs by propidium iodide staining based flow cytometry analysis (reference value: 23.2 %); format: functional; settings: dose 1 µmol/L, at 1 µM
[21] = system: NCI-H460; assay: Induction of cell cycle arrest in human NCI-H460 cells assessed as accumulation of cells at G2-M phase at 1 micromol/L incubated for 72 hrs by propidium iodide staining based flow cytometry analysis (reference value: 18.2 %); format: functional; settings: dose 1 µmol/L
[22] = system: NCI-H460; assay: Induction of cell cycle arrest in human NCI-H460 cells assessed as accumulation of cells at S phase at 1 micromol/L incubated for 48 hrs by propidium iodide staining based flow cytometry analysis (reference value: 18.5 %); format: functional; settings: dose 1 µmol/L, at 1 µM
[23] = system: NCI-H460; assay: Induction of cell cycle arrest in human NCI-H460 cells assessed as accumulation of cells at Sub-2N phase at 3 micromol/L incubated for 48 hrs by propidium iodide staining based flow cytometry analysis (reference value: 2.5 %); format: functional; settings: dose 3 µmol/L, at 3 µM
[24] = Cytotoxicity against human HDF cells assessed as inhibition of cell growth; format: toxicity, cell-based; settings: HDF cells (NHDF, human dermal fibroblasts); procedure, shortened: as §3
[25] = system: NCI-H460; assay: Induction of cell cycle arrest in human NCI-H460 cells assessed as accumulation of cells at G2-M phase at 3 micromol/L incubated for 72 hrs by propidium iodide staining based flow cytometry analysis (reference value: 18.2 %); format: functional; settings: dose 3 µmol/L

## COc1cc2ncn(-c3cc(OCc4ccccc4C(F)(F)F)c(C(N)=O)s3)c2cc1OC [GW843682X]
[1]
  Activity: 6.2%
[2]
  Activity: 0.2%
[3]
  viability at 72 h, 3.3 µM: ~30%
[4]
  selectivity ratio: > 10
[5]
  Activity: 5.1%
[6]
  Activity: 65.6%
[7]
  Activity: 54.2%
[8]
  Activity: 3.7%
[9]
  Activity: 2.8%
[10]
  IC50: 0.57 µM
[11]
  Activity: 51%
[12]
  Activity: 11.2%
[13]
  Activity: 8.9%
[14]
  Activity: Active
[15]
  Activity: Toxic
[16]
  Activity: 9.1%
[17]
  Activity: 2.5%
[18]
  Activity: 3.5%
[19]
  IC50: 0.21 µM
[20]
  Activity: 18.2%
[21]
  Activity: 10.6%
[22]
  Activity: 24.3%
[23]
  Activity: 20.3%
[24]
  IC50: 6.14 µM
[25]
  Activity: 4.7%
